Values after ≈ are worked out from the molar mass of the structure shown. Active and inactive are the calls of the source. No cut-off for these calls is given here.
Legend:
Format in all cases: functional
Staphylococcus aureus [1] = experiment: Antibacterial activity against Staphylococcus aureus ATCC 29213 after 24 hrs by […] dilution method; details: ATCC 29213, 24 h
Staphylococcus aureus [2] = experiment: Antibacterial activity against methicillin resistant Staphylococcus aureus ATCC 33592 after 24 hrs by […] dilution method; details: ATCC 33592, 24 h
[3] = tested on: Staphylococcus epidermidis; experiment: Antibacterial activity against methicillin-susceptible Staphylococcus epidermidis isolate CANWARD-2008 81388 after 24 hrs by […] dilution method; details: isolate CANWARD-2008 81388, 24 h
[4] = tested on: Staphylococcus epidermidis; experiment: Antibacterial activity against methicillin-resistant Staphylococcus epidermidis isolate CAN-ICU 61589 after 24 hrs by […] dilution method; details: isolate CAN-ICU 61589, 24 h
Enterococcus faecalis = experiment: Antibacterial activity against Enterococcus faecalis ATCC 29212 after 24 hrs by […] dilution method; details: ATCC 29212, 24 h
Enterococcus faecium = experiment: Antibacterial activity against Enterococcus faecium ATCC 27270 after 24 hrs by […] dilution method; details: ATCC 27270, 24 h
Streptococcus pneumoniae = experiment: Antibacterial activity against Streptococcus pneumoniae ATCC 49619 after 24 hrs by […] dilution method; details: ATCC 49619, 24 h
Escherichia coli [5] = experiment: Antibacterial activity against Escherichia coli ATCC 25922 after 24 hrs by […] dilution method; details: ATCC 25922, 24 h
Escherichia coli [6] = experiment: Antibacterial activity against gentamicin-resistant Escherichia coli isolate CAN-ICU 61714 after 24 hrs by […] dilution method; details: isolate CAN-ICU 61714, 24 h
Escherichia coli [7] = experiment: Antibacterial activity against amikacin-resistant Escherichia coli isolate CAN-ICU 63074 after 24 hrs by […] dilution method; details: isolate CAN-ICU 63074, 24 h
Escherichia coli [8] = experiment: Antibacterial activity against gentamicin/tobramycin/ciprofloxacin-resistant Escherichia coli isolate CANWARD-2011 97615 harboring AAC3-2A after 24 hrs by […] dilution method; details: isolate CANWARD-2011 97615, 24 h
Pseudomonas aeruginosa [9] = experiment: Antibacterial activity against Pseudomonas aeruginosa ATCC 27853 after 24 hrs by […] dilution method; details: ATCC 27853, 24 h
Pseudomonas aeruginosa [10] = experiment: Antibacterial activity against gentamicin-resistant Pseudomonas aeruginosa isolate CAN-ICU 62308 after 24 hrs by […] dilution method; details: isolate CAN-ICU 62308, 24 h
Pseudomonas aeruginosa [11] = experiment: Antibacterial activity against gentamicin/tobramycin-resistant Pseudomonas aeruginosa isolate CANWARD-2011 96846 after 24 hrs by […] dilution method; details: isolate CANWARD-2011 96846, 24 h
[12] = tested on: Stenotrophomonas maltophilia; experiment: Antibacterial activity against Stenotrophomonas maltophilia isolate CAN-ICU 62584 after 24 hrs by […] dilution method; details: isolate CAN-ICU 62584, 24 h
Acinetobacter baumannii = experiment: Antibacterial activity against Acinetobacter baumannii isolate CAN-ICU 63169 after 24 hrs by […] dilution method; details: isolate CAN-ICU 63169, 24 h
Klebsiella pneumoniae = experiment: Antibacterial activity against Klebsiella pneumoniae ATCC 13883 after 24 hrs by […] dilution method; details: ATCC 13883, 24 h
Pseudomonas aeruginosa [13] = experiment: Antibacterial activity against Pseudomonas aeruginosa PAO1 after 18 hrs by microtiter dilution assay; details: PAO1, 18 h
In short: (§1)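 Broth microdilution following CLSI guidelines. An overnight culture was adjusted to 0.5 McFarland in saline, then diluted 1:50 in Mueller-Hinton broth. This inoculum was added in equal volume to 2-fold serial dilutions of agent in MHB and incubated 18 h at 37 °C. MIC was the lowest concentration with no visible growth.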

Pseudomonas aeruginosa [14] = experiment: Antibacterial activity against multidrug/extremely drug-resistant/colistin-susceptible Pseudomonas aeruginosa isolate 100036 after 18 hrs by microtiter dilution assay; details: isolate 100036, 18 h; in short: as §1
Pseudomonas aeruginosa [15] = experiment: Antibacterial activity against multidrug/extremely drug-resistant/colistin-susceptible Pseudomonas aeruginosa isolate 101885 after 18 hrs by microtiter dilution assay; details: isolate 101885, 18 h; in short: as §1
Pseudomonas aeruginosa [16] = experiment: Antibacterial activity against multidrug/extremely drug-resistant/colistin-susceptible Pseudomonas aeruginosa isolate P259-96918 after 18 hrs by microtiter dilution assay; details: isolate P259-96918, 18 h; in short: as §1
Pseudomonas aeruginosa [17] = experiment: Antibacterial activity against multidrug/extremely drug-resistant/colistin-susceptible Pseudomonas aeruginosa isolate P262-101856 after 18 hrs by microtiter dilution assay; details: isolate P262-101856, 18 h; in short: as §1
Pseudomonas aeruginosa [18] = experiment: Antibacterial activity against multidrug/extremely drug-resistant/colistin-susceptible Pseudomonas aeruginosa isolate P264-104354 after 18 hrs by microtiter dilution assay; details: isolate P264-104354, 18 h; in short: as §1
Pseudomonas aeruginosa [19] = experiment: Antibacterial activity against multidrug/extremely drug-resistant/colistin-resistant Pseudomonas aeruginosa isolate 91433 after 18 hrs by microtiter dilution assay; details: isolate 91433, 18 h; in short: as §1
Pseudomonas aeruginosa [20] = experiment: Antibacterial activity against multidrug/extremely drug-resistant/colistin-resistant Pseudomonas aeruginosa isolate 101243 after 18 hrs by microtiter dilution assay; details: isolate 101243, 18 h; in short: as §1
Pseudomonas aeruginosa [21] = experiment: Synergistic antibacterial activity against Pseudomonas aeruginosa PAO1 after 18 hrs in presence of minocycline by checkerboard assay
In short: (§2)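 Checkerboard in MHB: antibiotic diluted along one axis and adjuvant along the other (10 × 7 matrix). Inoculum was a 1:50 dilution in MHB of a 0.5 McFarland saline suspension; incubated 18 h at 37 °C. Each FIC = concentration in the no-growth well divided by the MIC alone; FIC index = sum of both FICs. ≤0.5 synergy, 0.5–4 no interaction, ≥4 antagonism.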

Pseudomonas aeruginosa [22] = experiment: Synergistic antibacterial activity against Pseudomonas aeruginosa PAO1 after 18 hrs in presence of rifampicin by checkerboard assay; in short: as §2
Pseudomonas aeruginosa [23] = experiment: Antibacterial activity against Pseudomonas aeruginosa PAO1 assessed as ratio of MIC after 25 serial passages to MIC before 25 serial passages by microtiter dilution assay
In short: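 Sequential passaging of wild-type PAO1 with single drugs or drug combinations. MIC was tested in MHB for 18 h. Cells from the well at half the MIC were adjusted to 0.5 McFarland in saline, diluted 1:50 in fresh MHB and used for the next MIC test. This was repeated for 25 passages, and the fold change in MIC was plotted against passage number.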

Pseudomonas aeruginosa [24] = experiment: Induction of cytoplasmic membrane depolarization in Pseudomonas aeruginosa PAO1 up to 1200 secs by diSC3-5 staining based fluorescence assay
In short: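 Mid-log PAO1 washed in 5 mM HEPES pH 7.4 with 20 mM glucose and resuspended to OD600 0.05. Cells were loaded with 0.2 mM EDTA and 0.4 µM diSC3-5 for 2 h at 37 °C in the dark, then equilibrated with 100 mM KCl for 30 min. Agent was added and fluorescence followed at 622/670 nm; agents tested at 32 µg/mL.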

For `NC[C@H]1O[C@H](O[C@H]2[C@H](O)[C@@H](O[C@H]3O[C@H](CO)[C@@H](O)[C@H](N)[C@H]3O)[C@H](N)C[C@@H]2N)[C@H](N)C[C@@H]1O` [TOBRAMYCIN], the MIC (Staphylococcus aureus [1]) was ≤ 0.25 µg/mL, the MIC (Staphylococcus aureus [2]) was ≤ 0.25 µg/mL and the MIC [3] was ≤ 0.25 µg/mL. It also gave an MIC [4] of 1 µg/mL (≈ 2.14 µM), an MIC (Enterococcus faecalis) of 8 µg/mL (≈ 17.1 µM) and an MIC (Enterococcus faecium) of 8 µg/mL (≈ 17.1 µM). The MIC (Streptococcus pneumoniae) was 2 µg/mL (≈ 4.28 µM), the MIC (Escherichia coli [5]) was 0.5 µg/mL (≈ 1.07 µM) and the MIC (Escherichia coli [6]) was 8 µg/mL (≈ 17.1 µM). For the same molecule, the MIC (Escherichia coli [7]) was 8 µg/mL (≈ 17.1 µM), the MIC (Escherichia coli [8]) was 128 µg/mL (≈ 274 µM) and the MIC (Pseudomonas aeruginosa [9]) was 0.5 µg/mL (≈ 1.07 µM). For the same molecule, the MIC (Pseudomonas aeruginosa [10]) was 16 µg/mL (≈ 34.2 µM), the MIC (Pseudomonas aeruginosa [11]) was 256 µg/mL (≈ 548 µM) and the MIC [12] was > 512 µg/mL. For the same molecule, the MIC (Acinetobacter baumannii) was 32 µg/mL (≈ 68.4 µM), the MIC (Klebsiella pneumoniae) was ≤ 0.25 µg/mL and the MIC (Pseudomonas aeruginosa [13]) was 0.25 µg/mL (≈ 0.535 µM). It also gave an MIC (Pseudomonas aeruginosa [14]) of 64 µg/mL (≈ 137 µM), an MIC (Pseudomonas aeruginosa [15]) of 0.25 µg/mL (≈ 0.535 µM) and an MIC (Pseudomonas aeruginosa [16]) of 128 µg/mL (≈ 274 µM). It also gave an MIC (Pseudomonas aeruginosa [17]) of 512 µg/mL (≈ 1100 µM), an MIC (Pseudomonas aeruginosa [18]) of 128 µg/mL (≈ 274 µM) and an MIC (Pseudomonas aeruginosa [19]) of 8 µg/mL (≈ 17.1 µM). The MIC (Pseudomonas aeruginosa [20]) was 256 µg/mL (≈ 548 µM), the Activity (Pseudomonas aeruginosa [21]) was “inactive” and the Activity (Pseudomonas aeruginosa [22]) was “inactive”. For the same molecule, the Ratio (Pseudomonas aeruginosa [23]) was 256 and the Activity (Pseudomonas aeruginosa [24]) was “Dose-dependent effect”.

— ChEMBL document CHEMBL4014308, “Amphiphilic Tobramycin-Lysine Conjugates Sensitize Multidrug Resistant Gram-Negative Bacteria to Rifampicin and Minocycline” (J Med Chem, 2017)
